Only some compounds are listed: those with a hit (about 1.9% of all), similar ones and a draw of the others.
TbHK1 inh – blocks Trypanosoma brucei hexokinase 1 activity. recombinant TbHK1, G6PDH-coupled NADH A340. 0.11% of 220,000 active. inhibition, % at 10 µM. AID 1430;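 active = inhibition of 50% or more in the single-dose primary screen; inactive = inhibition below 50%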
Autophagy mod – modulators of autophagy; 0.98% of 190,000 active; MEF GFP-LC3 puncta imaging; test concentration mostly 10 µM; calls only at 10 µM (by protocol); AID 463193;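 active = percentage of spot-positive cells more than 3 SD above its plate mean, without a fluorescence outlier flag or 80% toxicity; inconclusive = no clear call, values can overlap the other calls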
MT stabilize HCS – microtubule stabilization, imaging screen. HeLa tubulin immunostaining HCS, 24 h; share of cells brighter than vehicle mean+2SD. 0.83% of 200,000 active. % tubulin-high responders, % at 10 µM;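 active = plate Z-score above 3 for both tubulin-high and condensed-nucleus cell shares, with cell loss under 80%, at 10 µM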;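 note: anti alpha tubulin signal scored within the nucleus-defined area of each cell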
b-catenin transl – beta-catenin nuclear translocation modulation; HeLa beta-catenin nuclear translocation, immunofluorescence imaging; 0.3% of 190,000 active; AID 1665; nuclear translocation activity, % at 5 µM;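 active = nuclear translocation activity above 50% at 5 µM, with a well cell count of 50 or more; inconclusive = wells under 50 cells across six images, flagged as toxic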;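 note: per-cell ratio of nuclear to cytoplasmic median beta-catenin stain intensity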
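assay system = human HeLa cells, endogenous beta-catenin | times = compound treatment 24 h, 37°C, 5% CO2 | detection = Anti-beta-catenin immunofluorescence on PFA-fixed, Triton-permeabilized cells, DAPI nuclei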
Insulin prom up – MIN6 insulin promoter up-regulation; MIN6 insulin promoter-GFP reporter, high-content imaging; hits give high values; AID 1625; 0.3% of 190,000 active; z-score at 5 µM;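 active = z-score above 3 at 5 µM with at least 500 cells counted in the well; inconclusive = wells under 500 cells, flagged as cytotoxic or low count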
Each line names hits and unclear results; the compound was inactive in the other large screens.

Cc1ccc(S(=O)(=O)NNC(=O)c2ccoc2C)cc1	none (no result: Autophagy mod, MT stabilize HCS)
COc1ccc(-n2ncc3c(=O)n(Cc4c(F)cccc4Cl)cnc32)cc1	none
Cc1ccc(S(=O)(=O)NNC2CC(=O)N(c3ccc(Br)cc3)C2=O)cc1 (configuration not stated)	Autophagy mod active
COc1cccc(/C=C/C(=O)Nc2ccc3c(c2)OCCO3)c1OC	Autophagy mod active
CCOC(=O)/C(=N\Nc1ccc(C(C)=O)cc1)c1csc(Nc2ccccc2)n1	Autophagy mod active
CC(=O)OCCNc1cc(N2CCN(C)CC2)c2noc3c2c1C(=O)c1ccccc1-3	none
CCOc1cc(NC(=O)c2ccco2)c(OCC)cc1NC(=O)Cc1cccc(OC)c1	none (no result: b-catenin transl)
CCN(CC)c1nc2ccccc2nc1C(C#N)C(=O)NCCc1ccccc1 (configuration not stated)	Autophagy mod active
CCCCC1=NN(C(=O)c2ccco2)C(O)(C(F)(F)F)C1 (configuration not stated)	MT stabilize HCS 15
Cc1ccsc1C(=O)Nc1nc2ccccc2[nH]1	none (no result: Autophagy mod, MT stabilize HCS)
CSCCC(NS(=O)(=O)/C=C/c1ccccc1)C(=O)O (configuration not stated)	none
Cn1c(CC(=O)c2ccc(Br)cc2)[n+](C)c2ccccc21	Autophagy mod active
C/C(=N\N1CCN(C)CC1)c1ccc(Cl)c(Cl)c1	none
CC1(C)Cc2c(c(N3CCCC3)nc3sc4c(N5CCNCC5)ncnc4c23)CO1	none (no result: Autophagy mod, MT stabilize HCS)
C[N+]1=C(/C=C/Nc2ccccc2Cl)C(C)(C)c2ccccc21	none (no result: Insulin prom up)
O=C1c2ccccc2-c2n[nH]c(=O)c3ccc(N4CCCCC4)c1c23	none
COc1cc(NS(=O)(=O)c2ccc(C)cc2C)cc(OC)c1OC	MT stabilize HCS 22, Insulin prom up inconclusive
Cc1ccccc1N1C(=O)C2ON(c3ccccc3)C(c3ccco3)C2C1=O (configuration not stated)	none (no result: Autophagy mod, MT stabilize HCS)
COc1cc(/C=N/NC(=O)c2ccccc2Cl)ccc1Oc1ccc([N+](=O)[O-])cn1	MT stabilize HCS 17.0
CCN1C(=O)/C(=C2/Sc3ccc(OC)cc3N2C)SC1=Nc1cccc(O)c1	none
COc1ccc2nc(NC(=O)CS(=O)(=O)Cc3ccccc3)sc2c1	Autophagy mod active
COc1ccc(N2CCN(c3oc(Cc4ccccc4)nc3C#N)CC2)cc1	MT stabilize HCS 29
Cc1ccc(S(=O)(=O)N2CCC(c3nc4c(nnn4Cc4ccccc4)c(=O)[nH]3)CC2)cc1	Autophagy mod active
Cc1ccc(C(C)C)c(Oc2nnnn2-c2ccccc2)c1	MT stabilize HCS 32
BrC(/C=N/N1CCN(Cc2ccccc2)CC1)=C/c1ccccc1	none (no result: Autophagy mod, MT stabilize HCS, Insulin prom up)
COc1ccc(C2C3=C(CCCC3=O)Nc3ccc4ncccc4c32)cc1OC (configuration not stated)	none (no result: Insulin prom up)
O=C(Nc1ccc(Cl)cc1)NC1CCCc2ccccc21 (configuration not stated)	MT stabilize HCS 30 (no result: b-catenin transl, Insulin prom up)
O=C(CC12CC3CC(CC(Br)(C3)C1)C2)OCCN1CCCCC1	Autophagy mod active
CC[C@H](C)C(C(=O)N1CCN(C(=O)OC(C)(C)C)CC1)n1cc(C(Cc2ccc(O)cc2)NC(=O)OC(C)(C)C)nn1 (some centres not stated)	none
Cc1ccc(NC(=S)N/N=C/c2c(C)[nH]c3ccccc23)cc1	Autophagy mod active
CC1(C)CC(=O)C(CC2=C(O)CC(C)(C)CC2=O)=C(O)C1	Autophagy mod active
COc1ccc(/C=N/NC(=O)c2ccccc2Cl)cc1CSc1nc2ccccc2s1	b-catenin transl 331.7 (no result: Insulin prom up)
CC(C)(C)OC(=O)N[C@@H](Cc1ccccc1)[C@H](O)c1ccco1	none (no result: Autophagy mod, MT stabilize HCS)
Cc1ccc2nc(/C(C#N)=C\c3ccc([N+](=O)[O-])o3)[nH]c2c1	Autophagy mod active, Insulin prom up inconclusive (no result: b-catenin transl)
CC(/C=N/NC(=O)c1cc(-c2cccn2C)n[nH]1)=C\c1ccccc1	none (no result: Autophagy mod, MT stabilize HCS)
Cn1c(=O)nc2n(Cc3ccccc3)c3cccc(Cl)c3cc-2c1=O	none
O=c1cc(-c2ccccc2)[nH]c2ccccc12	MT stabilize HCS 32, b-catenin transl 193
CC(C)(C)c1nc(SCC(=O)c2ccccc2)c2ccccc2n1	Autophagy mod active
CCOc1ccc(-n2c(N)c(C(=O)NCc3ccco3)c3nc4ccccc4nc32)cc1	none (no result: b-catenin transl)
FC(F)(F)c1cccc(NC(=S)N(CCCN2CCCC2)Cc2cccn2Cc2ccc(Cl)cc2)c1	Autophagy mod active, MT stabilize HCS 76
O=C(CN1CCN(Cc2ccc3c(c2)OCO3)CC1)Nc1ccc(N2CCOCC2)cc1	none
COc1cc(C(=O)CCN2CCC(c3ccccc3)C2)cc(OC)c1OC (configuration not stated)	none (no result: Insulin prom up)
CCSc1nnc(NC(=O)c2cccc(OCc3c(C)noc3C)c2)s1	none
COc1cc(/C=N/N(C)S(=O)(=O)c2ccc(C)cc2)cc([N+](=O)[O-])c1O	none (no result: Autophagy mod, MT stabilize HCS)
O=C(c1cccc(N2C(=O)C3CC=CCC3C2=O)c1)N1CCCc2ccccc21 (configuration not stated)	none
O=S(CC1CC1(Cl)Cl)CC1CC1(Cl)Cl (configuration not stated)	Autophagy mod active
Cc1cccc(NC(=O)c2cc(-c3ccc(C)s3)nc3ccccc23)n1	Autophagy mod active
O=C(O)CCc1nn2c3ccccc3nc2n(Cc2ccccc2)c1=O	none
COc1cc(C2C(C(=O)OC(C)C)=C(C)Nc3ncnn32)cc(OC)c1OC (configuration not stated)	Autophagy mod active (no result: b-catenin transl)
O=C(CCC(=O)Nc1ccc(F)cc1)N/N=C/c1c[nH]c2ccccc12	none
c1ccc(-c2ccc(-c3nccc4ccccc34)[nH]2)cc1	Insulin prom up 4.4 (no result: Autophagy mod, MT stabilize HCS)
Cc1cnn(Cc2cccnc2)c1N	none (no result: Autophagy mod, MT stabilize HCS)
CCOC(=O)c1cn(Cc2ccccc2)nn1	none
Cc1ccc(NC(=S)N(CCCN2CCCC2)Cc2cccn2Cc2ccc(Cl)cc2)cc1Cl	Autophagy mod active
CCOC(=O)CNC(=O)c1cn(C)c(=O)c2cc(OC)c(OC)cc12	Insulin prom up 3.2
C(=N\Nc1ncnc2ccccc12)/c1ccccc1	Autophagy mod active
N#Cc1cc2ccccc2nc1SCC(=O)Nc1ccccc1N1CCOCC1	Autophagy mod active
CCCCN(CCCC)c1nc2ccccc2nc1C(C#N)C(=O)NCCCOC (configuration not stated)	Autophagy mod active (no result: Insulin prom up)
Cc1ccc(NC(=S)N(CCCN2CCCC2)Cc2cccn2Cc2ccc(Cl)cc2)cc1C	none
NS(=O)(=O)c1ccc(CCNC(=O)c2cccc(OC(F)F)c2)cc1	Autophagy mod active
CCC(=O)Nc1nonc1-c1nc2ccccc2n1Cc1cccc2ccccc12	Autophagy mod active, b-catenin transl 100.6 (no result: Insulin prom up)
COc1ccc2nc(NC(=O)c3cccc(OCc4c(C)noc4C)c3)sc2c1	MT stabilize HCS 30, b-catenin transl 72
CC(C)(CN1CCCCC1)NS(=O)(=O)c1ccc(Cl)cc1	none
Cc1ccc(Cn2c(=N)n(CC(=O)c3ccccc3)c3ccccc32)cc1	Autophagy mod active
COc1ccc(NC(=S)N(CCCN2CCCC2)Cc2cccn2Cc2ccc(Cl)cc2)cc1Cl	Autophagy mod active, MT stabilize HCS 60
Cc1nn2c(=O)cc(COC(=O)c3ccc(S(=O)(=O)N4CCCCC4)cc3)nc2s1	MT stabilize HCS 15 (no result: b-catenin transl)
O=C(Cn1cnc2ccccc21)c1ccc(Br)cc1	none
Cc1oc2c(cc(NS(=O)(=O)c3cccs3)c3ccccc32)c1C(=O)OC(C)C	none (no result: Insulin prom up)
COc1cc(/C=N/NC(=O)c2cccnc2)ccc1OCC(=O)N1CCOCC1	none
